# Active and inactive are the calls of the source. The rule behind the calls is not given here.
# Experiments:
# [1] = test system: Rattus norvegicus; assay: Central nervous system activity in ip dosed rat assessed as induction of depressant; assay type: functional
# Outline: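 Young adult female rats received 5% solutions or dispersions (two drops Tween 80) in water at 200, 100 and 50 mg/kg. Compounds active at 50 mg/kg were also given at 25 and 12.5 mg/kg. The ED value was the lowest dose that decreased motor activity in 2/2 rats.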
# [2] = test system: Rattus norvegicus; assay: Antiinflammatory activity in Sprague-Dawley rat assessed as inhibition of carrageenan-induced paw edema at 150 mg/kg, po after 3 hrs; assay type: functional
# Outline: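 Given by mouth in 1 mL water or 1% aqueous sodium carboxymethylcellulose to adult Charles River Sprague-Dawley rats (seven per group), 2 h before a footpad injection of 0.05 mL 1% carrageenan in pyrogen-free saline. After 3 h, rats were killed and paws removed and weighed, with the contralateral paw as control. Read-out was percent inhibition of edema.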
# [3] = Toxicity in po dosed Sprague-Dawley rat; assay type: organism-based; details: in vivo
# [4] = test system: Rattus norvegicus; assay: Toxicity in Sprague-Dawley rat assessed as induction of ulcer at 150 to 600 mg/kg, po after 6 hrs; assay type: organism-based; parameters: dose 150-600 mg/kg, route oral; details: in vivo
# Outline: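 Male Sprague-Dawley rats were kept without food pellets, with free access to water containing 5% dextrose, for 48 h. The compound, dissolved or suspended in water, was then given by gavage at 150, 300 and 600 mg/kg, eight rats per dose.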
# [5] = test system: Rattus norvegicus; assay: Central nervous system activity in rat assessed as induction of depressant at 100 mg/kg, po; assay type: functional, organism-based; parameters: dose 100 mg/kg
# [6] = test system: Rattus norvegicus; assay: Toxicity in rat at 100 mg/kg, ip; assay type: organism-based; parameters: dose 100 mg/kg, route intraperitoneal; details: in vivo
Structure (SMILES),ED [1] [mg/kg],inhibition in vivo at 150 mg/kg [2] [%],further results
CCCN1N=C2/C(=C/c3ccccc3)CN(C)CC2C1c1ccccc1.O=P(O)(O)O (configuration not stated),100,47,LD50 [3]: 5400 mg/kg; Activity [4]: Non-toxic
CN(C)CCCN1N=C2/C(=C\c3ccccc3)CCCC2C1c1ccccc1.O=C(O)C(=O)O (configuration not stated),50,,
CN1N=C2/C(=C/c3ccccc3)CN(C(N)=O)CC2C1c1ccccc1 (configuration not stated),>200,,
CCC(=O)N1C/C(=C\c2ccccc2)C2=NN(C)C(c3ccccc3)C2C1 (configuration not stated),200,,
CNC(=O)N1C/C(=C\c2ccccc2)C2=NN(C)C(c3ccccc3)C2C1.Cl (configuration not stated),>200,,
CCCCN1C/C(=C\c2ccccc2)C2=NN(C)C(c3ccccc3)C2C1.Cl (configuration not stated),100,,
CN(C)CCCN1N=C2/C(=C/c3ccccc3)CN(CCc3ccccc3)CC2C1c1ccccc1.O=C(O)/C=C\C(=O)O (configuration not stated),>200,,
CN1C/C(=C\c2cccc(Cl)c2)C2=NN(C)C(c3cccc(Cl)c3)C2C1.Cl (configuration not stated),>200,,
CN1C/C(=C\c2ccccc2)C2=NN(CCO)C(c3ccccc3)C2C1.Cl (configuration not stated),200,41,
CCN1C/C(=C\c2ccccc2)C2=NN(C)C(c3ccccc3)C2C1.Cl (configuration not stated),200,,
CN1N=C2/C(=C\c3ccccc3)CCCC2C1c1ccccc1 (configuration not stated),>200,,
CN1C/C(=C\c2ccccc2)C2=NN(CCCc3ccccc3)C(c3ccccc3)C2C1.Cl (configuration not stated),>200,,
CN1CCN(CCCN2N=C3/C(=C\c4ccccc4)CCCC3C2c2ccccc2)CC1.O=C(O)/C=C\C(=O)O (configuration not stated),200,,
C(=C1\CCCC2C1=NN(CCCN1CCOCC1)C2c1ccccc1)/c1ccccc1.Cl (configuration not stated),100,30,
CC(=O)N1N=C2/C(=C/c3ccccc3)CN(C)CC2C1c1ccccc1.Cl (configuration not stated),200,,
CN1C/C(=C\c2ccccc2)C2=NNC(c3ccccc3)C2C1.Cl (configuration not stated),50,,
CN1N=C2/C(=C/c3ccccc3)CNCC2C1c1ccccc1.Cl (configuration not stated),12.5,,Activity [5]: Active
CN1C/C(=C\c2ccccc2)C2=NN(CC(F)(F)F)C(c3ccccc3)C2C1.Cl (configuration not stated),100,27,

Structure (SMILES),ED [1] [mg/kg],inhibition in vivo at 150 mg/kg [2] [%],further results
CN1N=C2/C(=C/c3ccccc3)CN(CCc3ccccc3)CC2C1c1ccccc1.Cl (configuration not stated),100,32,
CN1C/C(=C\c2ccccc2Cl)C2=NN(C)C(c3ccccc3Cl)C2C1.Cl (configuration not stated),>200,,
CN1N=C2/C(=C/c3ccccc3)CN(Cc3ccccc3)CC2C1c1ccccc1.Cl (configuration not stated),100,0,
CCCC(C)(COC(N)=O)COC(N)=O [MEPROBAMATE],50,,
CN(C)CCCN1N=C2/C(=C/c3ccccc3)CN(C)CC2C1c1ccccc1.Cl (configuration not stated),100,,
CC(=O)N1C/C(=C\c2ccccc2)C2=NN(C)C(c3ccccc3)C2C1 (configuration not stated),100,,
CCN(CC)CCCN1N=C2/C(=C\c3ccccc3)CCCC2C1c1ccccc1.O=C(O)/C=C\C(=O)O (configuration not stated),100,,
CN(C)CCN1N=C2/C(=C\c3ccccc3)CCCC2C1c1ccccc1.O=C(O)/C=C\C(=O)O (configuration not stated),100,,
CN(C)CCN1N=C2/C(=C/c3ccccc3)CN(C)CC2C1c1ccccc1.Cl (configuration not stated),25,,Activity [6]: Toxic
CCN1N=C2/C(=C/c3ccccc3)CN(C)CC2C1c1ccccc1.Cl (configuration not stated),>200,,
COc1ccc(/C=C2\CN(C)CC3C2=NN(C)C3c2ccc(OC)cc2)cc1.Cl (configuration not stated),>200,29,
CC(=O)CCN1C/C(=C\c2ccccc2)C2=NN(C)C(c3ccccc3)C2C1.Cl (configuration not stated),>200,,
CN1C/C(=C\c2ccc(Cl)cc2)C2=NN(C)C(c3ccc(Cl)cc3)C2C1.Cl (configuration not stated),>200,17,
CCCCN1N=C2/C(=C/c3ccccc3)CN(C)CC2C1c1ccccc1.Cl (configuration not stated),>200,26,
C(=C1\CCCC2C1=NN(CCCN1CCCCC1)C2c1ccccc1)/c1ccccc1.O=C(O)/C=C\C(=O)O (configuration not stated),200,,
CN1N=C2/C(=C/c3ccccc3)CN(C(=N)N)CC2C1c1ccccc1.Cl (configuration not stated),200,,
CCCCC1C(=O)N(c2ccccc2)N(c2ccccc2)C1=O [PHENYLBUTAZONE],,51,LD50 [3]: 1200 mg/kg; Activity [4]: Non-toxic
CN1C/C(=C\c2ccccc2)C2=NN(C)[C@@H](c3ccccc3)[C@@H]2C1.Cl,50,22,
